Measured values published in publication PMC5558854 (Molecular cell, 2017).
Where no end group is shown, it is not given here. [ ]: non-standard residue; d: D form. The star is where a group is joined. FITC = O=C1OC2(c3ccc(O)cc3Oc3cc(O)ccc32)c2ccc(NC(=S)*)cc21; pY = N[C@@H](Cc1ccc(OP(=O)(O)O)cc1)C(=O)O

Key:
Csk^AS [1] = test: Reconstituted cellular system for Lck activation; assay type: cell-based; details: HEK 293 cells with CD45, Csk^AS, 3-IB-PP1 5 μM, 1 min, 37 °C, immunoblot
Csk^AS [2] = details: analog-sensitive allele of Csk; ref Schoenborn et al., 2011; cited from earlier work
J.Lck cells = test: Intracellular calcium measurement by flow cytometry; assay type: cell-based, human; details: J.Lck cells expressing Lck Y192E/A variants; Indo-1 AM, 37 °C, flow cytometry (Figure S2)
tyrosine phosphatases = test: Total protein phosphotyrosine immunoblot after pervanadate treatment; assay type: cell-based, human; details: J.Lck cells, Lck Y192E/A variants; pervanadate 100 μM; immunoblot (Figure S2B)
Summary of the method: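 Jurkat-derived cells grown in RPMI with 10% FBS and 2 mM glutamine at 37 °C, 5% CO2. Lck-reconstituted lines checked by immunoblot and sequencing. Cells rinsed in RPMI, resuspended at 5 × 10^6 cells/mL and rested 15 min at 37 °C, then left unstimulated or given pervanadate (100 μM). Lysis in 1% NP-40 (final) with […], NaF, EDTA, PMSF, protease inhibitors and PP2 (25 μM). Immunoblot read-out.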

[3] = target: GST Lck SH2 protein (human Lck SH2 domain, residues 123-227, WT) (human, UniProt P06239 123-227); test: fluorescence polarisation
[4] = target: GST Lck SH2 Y192E (human Lck SH2 domain, residues 123-227) (human, UniProt P06239 123-227, Y192E); test: fluorescence polarisation
Sequence of GST Lck SH2 Y192E (human Lck SH2 domain, residues 123-227) (P06239 123-227 Y192E): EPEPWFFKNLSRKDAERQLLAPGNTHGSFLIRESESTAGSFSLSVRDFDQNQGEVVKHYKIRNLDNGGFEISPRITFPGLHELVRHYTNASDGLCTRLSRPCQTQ

Sequence of GST Lck SH2 protein (human Lck SH2 domain, residues 123-227, WT) (P06239 123-227): as the sequence (P06239 123-227 Y192E) above, with E70Y counted along it

In the case of `CC(C)(C)n1nc(Cc2cccc(I)c2)c2c(N)ncnc21` [3-IB-PP1], the “CD8/ζ-chain phosphorylation upon Csk^AS inhibition” value (Csk^AS [1]; N=3, Lck Y192E/A variants) is listed as “only a minimal increase”, the “C-terminal tail (Y505) phosphorylation upon Csk^AS inhibition” value (Csk^AS [1]; CD8/ζ, N=3, Lck Y192F) is listed as “the Y192F mutant is dephosphorylated by CD45” and the “inhibition of Csk^AS” value (Csk^AS [2]) is listed as “inhibited”.

In the case of `C[C@H](CCC(=O)O)C[C@H](C)C[C@H](C)C(=O)/C=C(\O)[C@H](C)C[C@H](C)C/C=C/[C@@H](C)[C@@H](O)[C@@H](C)[C@@H](O)C[C@@H]1CC[C@@](C)([C@H]2CC[C@@](C)([C@@H](C)O)O2)O1` [ionomycin], the “calcium response to ionomycin” value (J.Lck cells) is reported as “responded robustly”.

For pervanadate, the “Lck autophosphorylation upon pervanadate treatment” value (tyrosine phosphatases) was “robust autophosphorylation”.

{FITC}-TEGQ[pY]QPQP [FITC-TEGQ[pY]QPQP, phosphopeptide of the Lck C-terminal tail]: binds [3]; binds [4].
